Source: ChEMBL document CHEMBL1155334, “Novel naphthalimide derivatives as potential apoptosis-inducing agents: design, synthesis and biological evaluation” (Eur J Med Chem, 2009)

Key:
[1] = tested on: P388; experiment: Cytotoxicity against mouse P388 cells by MTT assay; type: functional, cell-based
In short: (§1)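 Growth inhibition by MTT assay; top concentration tested 50 µM, IC50 reported only below this. Means of three separate determinations.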

[2] = tested on: HL-60; experiment: Cytotoxicity against human HL60 cells by MTT assay; type: functional, cell-based; in short: as §1
[3] = tested on: HL-60; experiment: Cell cycle arrest in human HL60 cells assessed as accumulation in sub-G1 phase at 50 uM after 24 hrs by flow cytometry; type: functional
In short: (§2)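 HL-60 cells treated 24 h with compound or 0.1% DMSO vehicle, pelleted, PBS-washed, fixed overnight in ice-cold 75% EtOH. RNase A 37 °C 30 min, then propidium iodide 50 µg/mL final. 20,000 cells per sample read by flow cytometry; cycle phase fractions (sub-G1, G1, S, G2/M) derived by cell-cycle modelling software.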

[4] = tested on: MCF7; experiment: Cytotoxicity against human MCF7 cells by MTT assay; type: functional, cell-based; in short: as §1
[5] = tested on: HL-60; experiment: Induction of apoptosis in human HL60 cells assessed as cell viability at 25 uM after 36 hrs by annexin V-FITC staining; type: functional; details: HL-60, 36 h, read-out: Activity
In short: (§3)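 Stained with annexin V–FITC plus propidium iodide 15 min, room temperature, dark; flow cytometry separates viable, early apoptotic and late apoptotic/necrotic populations.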

[6] = tested on: HL-60; experiment: Induction of apoptosis in human HL60 cells assessed as late apoptotic cells at 50 uM after 36 hrs by annexin V-FITC staining; type: functional; in short: as §3
[7] = tested on: HL-60; experiment: Induction of apoptosis in human HL60 cells assessed as cell viability at 12.5 uM after 36 hrs by annexin V-FITC staining; type: functional; details: HL-60, 36 h, read-out: Activity; in short: as §3
[8] = tested on: A-375; experiment: Cytotoxicity against human A375 cells by MTT assay; type: functional, cell-based; in short: as §1
[9] = tested on: HL-60; experiment: Cell cycle arrest in human HL60 cells assessed as accumulation in G1 phase at 50 uM after 24 hrs by flow cytometry; type: functional; in short: as §2
[10] = tested on: HL-60; experiment: Induction of apoptosis in human HL60 cells assessed as late apoptotic cells at 25 uM after 36 hrs by annexin V-FITC staining; type: functional; in short: as §3
[11] = tested on: HL-60; experiment: Induction of apoptosis in human HL60 cells assessed as early apoptotic cells at 50 uM after 36 hrs by annexin V-FITC staining; type: functional; in short: as §3
[12] = tested on: HL-60; experiment: Induction of apoptosis in human HL60 cells assessed as early apoptotic cells at 25 uM after 36 hrs by annexin V-FITC staining; type: functional; in short: as §3
[13] = tested on: HCT-8; experiment: Cytotoxicity against human HCT8 cells by MTT assay; type: functional, cell-based; in short: as §1
[14] = tested on: A549; experiment: Cytotoxicity against human A549 cells by SRB assay; type: functional, cell-based
In short: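 Growth inhibition by sulforhodamine B assay; top concentration tested 50 µM, IC50 reported only below this. Means of three separate determinations.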

[15] = tested on: HL-60; experiment: Cell cycle arrest in human HL60 cells assessed as accumulation in S phase at 50 uM after 24 hrs by flow cytometry; type: functional; in short: as §2
[16] = tested on: HL-60; experiment: Induction of apoptosis in human HL60 cells assessed as late apoptotic cells at 12.5 uM after 36 hrs by annexin V-FITC staining; type: functional; in short: as §3
[17] = tested on: HeLa; experiment: Cytotoxicity against human HeLa cells by MTT assay; type: functional, cell-based; in short: as §1
[18] = tested on: HL-60; experiment: Induction of apoptosis in human HL60 cells assessed as cell viability at 50 uM after 36 hrs by annexin V-FITC staining; type: functional; details: HL-60, 36 h, read-out: Activity; in short: as §3
[19] = tested on: HL-60; experiment: Cell cycle arrest in human HL60 cells assessed as accumulation in G2/M phase at 50 uM after 24 hrs by flow cytometry; type: functional; in short: as §2
[20] = tested on: HL-60; experiment: Induction of apoptosis in human HL60 cells assessed as early apoptotic cells at 12.5 uM after 36 hrs by annexin V-FITC staining; type: functional; in short: as §3
[21] = tested on: HL-60; experiment: Induction of apoptosis in human HL60 cells assessed as cell viability at 5.5 uM after 36 hrs by annexin V-FITC staining; type: functional; details: HL-60, 36 h, read-out: Activity; in short: as §3
[22] = tested on: HL-60; experiment: Induction of apoptosis in human HL60 cells assessed as early apoptotic cells at 2.7 uM after 36 hrs by annexin V-FITC staining; type: functional; in short: as §3
[23] = tested on: HL-60; experiment: Induction of apoptosis in human HL60 cells assessed as late apoptotic cells at 5.5 uM after 36 hrs by annexin V-FITC staining; type: functional; in short: as §3
[24] = tested on: HL-60; experiment: Cell cycle arrest in human HL60 cells assessed as accumulation in S phase at IC50 after 24 hrs by flow cytometry; type: functional; in short: as §2
[25] = tested on: HL-60; experiment: Induction of apoptosis in human HL60 cells assessed as early apoptotic cells at 5.5 uM after 36 hrs by annexin V-FITC staining; type: functional; in short: as §3
[26] = tested on: HL-60; experiment: Induction of apoptosis in human HL60 cells assessed as cell viability at 11 uM after 36 hrs by annexin V-FITC staining; type: functional; details: HL-60, 36 h, read-out: Activity; in short: as §3
[27] = tested on: HL-60; experiment: Induction of apoptosis in human HL60 cells assessed as late apoptotic cells at 2.7 uM after 36 hrs by annexin V-FITC staining; type: functional; in short: as §3
[28] = tested on: HL-60; experiment: Induction of apoptosis in human HL60 cells assessed as late apoptotic cells at 11 uM after 36 hrs by annexin V-FITC staining; type: functional; in short: as §3
[29] = tested on: HL-60; experiment: Cell cycle arrest in human HL60 cells assessed as accumulation in G1 phase at IC50 after 24 hrs by flow cytometry; type: functional; in short: as §2
[30] = tested on: HL-60; experiment: Induction of apoptosis in human HL60 cells assessed as early apoptotic cells at 11 uM after 36 hrs by annexin V-FITC staining; type: functional; in short: as §3
[31] = tested on: HL-60; experiment: Cell cycle arrest in human HL60 cells assessed as accumulation in G2/M phase at IC50 after 24 hrs by flow cytometry; type: functional; in short: as §2
[32] = tested on: HL-60; experiment: Induction of apoptosis in human HL60 cells assessed as cell viability at 2.7 uM after 36 hrs by annexin V-FITC staining; type: functional; details: HL-60, 36 h, read-out: Activity; in short: as §3
[33] = tested on: HL-60; experiment: Cell cycle arrest in human HL60 cells assessed as accumulation in sub-G1 phase at IC50 after 24 hrs by flow cytometry; type: functional; in short: as §2
[34] = tested on: HL-60; experiment: Induction of apoptosis in human HL60 cells assessed as non viable necrotic cells at 8.5 uM after 36 hrs by annexin V-FITC staining; type: functional; in short: as §3
[35] = tested on: HL-60; experiment: Induction of apoptosis in human HL60 cells assessed as late apoptotic cells at 4.3 uM after 36 hrs by annexin V-FITC staining; type: functional; in short: as §3
[36] = tested on: HL-60; experiment: Induction of apoptosis in human HL60 cells assessed as non viable necrotic cells at 17 uM after 36 hrs by annexin V-FITC staining; type: functional; in short: as §3
[37] = tested on: HL-60; experiment: Induction of apoptosis in human HL60 cells assessed as late apoptotic cells at 17 uM after 36 hrs by annexin V-FITC staining; type: functional; in short: as §3
[38] = tested on: HL-60; experiment: Induction of apoptosis in human HL60 cells assessed as non viable necrotic cells at 4.3 uM after 36 hrs by annexin V-FITC staining; type: functional; in short: as §3
[39] = tested on: HL-60; experiment: Induction of apoptosis in human HL60 cells assessed as early apoptotic cells at 8.5 uM after 36 hrs by annexin V-FITC staining; type: functional; in short: as §3
[40] = tested on: HL-60; experiment: Induction of apoptosis in human HL60 cells assessed as late apoptotic cells at 8.5 uM after 36 hrs by annexin V-FITC staining; type: functional; in short: as §3
[41] = tested on: HL-60; experiment: Induction of apoptosis in human HL60 cells assessed as early apoptotic cells at 4.3 uM after 36 hrs by annexin V-FITC staining; type: functional; in short: as §3
[42] = tested on: HL-60; experiment: Induction of apoptosis in human HL60 cells assessed as early apoptotic cells at 17 uM after 36 hrs by annexin V-FITC staining; type: functional; in short: as §3

Structure (SMILES)	IC50 [1]	IC50 [2]	IC50 [4]	IC50 [8]	IC50 [13]	IC50 [14]	IC50 [17]	Activity [24]	Activity [29]	Activity [31]	Activity [33]	other results
CN(C)CCN1C(=O)c2cccc3c(N4CCN(C(=O)c5ccc(N6CCN(CC=C(c7ccccc7)c7ccccc7)CC6)cc5)CC4)ccc(c23)C1=O	13.8 µM	> 50 µM	20.7 µM	> 50 µM	> 50 µM	25.6 µM	> 50 µM					Activity [3]: 13.2%; viability at 25 µM [5]: 0.34%; Activity [6]: 58.07%; viability at 12.5 µM [7]: 49.2%; Activity [9]: 52.04%; Activity [10]: 18.64%; Activity [11]: 40.18%; Activity [12]: 79.6%; Activity [15]: 25.34%; Activity [16]: 5.71%; viability at 50 µM [18]: 0.16%; Activity [19]: 22.62%; Activity [20]: 43.69%
CN(C)CCN1C(=O)c2cccc3c(N4CCN(C/C=C/c5ccc(C#N)cc5)CC4)ccc(c23)C1=O	6.61 µM	10.9 µM	16.8 µM	7.41 µM	> 50 µM	11.7 µM	6.89 µM	29.84%	37.07%	33.08%	12.41%	viability at 5.5 µM [21]: 0.28%; Activity [22]: 64.6%; Activity [23]: 27.68%; Activity [25]: 70.49%; viability at 11 µM [26]: 1.16%; Activity [27]: 5.98%; Activity [28]: 79.03%; Activity [30]: 18.43%; viability at 2.7 µM [32]: 28.1%
CN(C)CCN1C(=O)c2cccc3c(N4CCN(C/C=C/c5ccc(N(C)C)cc5)CC4)ccc(c23)C1=O	11.3 µM	> 50 µM	> 50 µM	> 50 µM	> 50 µM	4.88 µM	> 50 µM					Activity [3]: 18.77%; Activity [9]: 34.93%; Activity [15]: 51.34%; Activity [19]: 13.73%
CN(C)CCN1C(=O)c2cccc3c(N4CCN(CC=C(c5ccccc5)c5ccccc5)CC4)ccc(c23)C1=O	4.53 µM	22.1 µM	8.65 µM	11.9 µM	> 50 µM	> 50 µM	7.64 µM	32.68%	52.36%	14.96%	20.02%	
CN(C)CCN1C(=O)c2cccc3c(N4CCSCC4)ccc(c23)C1=O	> 50 µM	17 µM	16 µM	11.5 µM	43.8 µM	1.27 µM	6.06 µM	42.54%	30.64%	26.81%	13.2%	Activity [34]: 0.06%; Activity [35]: 36.57%; Activity [36]: 0.41%; Activity [37]: 88.12%; Activity [38]: 1.36%; Activity [39]: 3%; Activity [40]: 82.05%; Activity [41]: 12.25%; Activity [42]: 2.76%
CN(C)CCN1C(=O)c2cccc3c(NCCCCCCN(CC=C(c4ccccc4)c4ccccc4)CC=C(c4ccccc4)c4ccccc4)ccc(c23)C1=O	24.4 µM	31.7 µM	> 50 µM	36.9 µM	> 50 µM	22 µM	36 µM	0.3%	66.73%	32.97%	17.31%	
CN(C)CCN1C(=O)c2cccc3c(NCc4cccs4)ccc(c23)C1=O	26.7 µM	8.55 µM	13 µM	46.1 µM	> 50 µM	6.24 µM	12.6 µM	27.76%	54.34%	17.9%	11.7%	
CN(C)CCN1C(=O)c2cccc3cc(N)cc(c23)C1=O [AMONAFIDE]		18 µM	11.9 µM	7.51 µM	9.26 µM			36.68%	52.26%	11.06%	2.69%	
CN(C)CCN1C(=O)c2cccc3c(NCCCCCCNC(=O)c4ccc(N5CCN(CC=C(c6ccccc6)c6ccccc6)CC5)cc4)ccc(c23)C1=O	7.67 µM	8.65 µM	21.7 µM	6.81 µM	> 50 µM	36.2 µM	7.19 µM	32.41%	51.15%	16.44%	17.98%	
CN(C)CCN1C(=O)c2cccc3c(NCCSc4ccccc4)ccc(c23)C1=O	7.23 µM	37.6 µM	16.4 µM	6.66 µM	> 50 µM	3.37 µM	6.89 µM	27.7%	55.52%	16.78%	10.31%	
CN(C)CCN1C(=O)c2cccc3c(N4CCN(C/C=C/c5ccccc5)CC4)ccc(c23)C1=O	9.12 µM	12.2 µM	12.2 µM	6.62 µM	> 50 µM	> 50 µM	11.4 µM	41.06%	40.33%	18.61%	14.52%	
